Laboratory results from ChEMBL document CHEMBL1154463, “Synthesis and induction of G0-G1 phase arrest with apoptosis of 3,5-dimethyl-6-phenyl-8-(trifluoromethyl)-5,6-dihydropyrazolo[3,4-f][1,2,3,5]tetrazepin-4(3H)-one” (Eur J Med Chem, 2008).
Where a name gives a salt, the structure may show the parent alone. The source made the active and inactive calls. The rule behind the calls is not given here.

Legend:
[1] = test system: HL-60; test: Induction of apoptosis in multidrug resistant human HL60 cells after 48 hrs; format: functional, cell-based; conditions: HL-60, 48 h
In short: (§1)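 Cells exposed 48 h to a range of concentrations, then 2 × 10⁵ cells pelleted (300 × g) and stained with acridine orange and ethidium bromide ([…]). Read by fluorescence microscopy under oil immersion. Apoptosis scored by perinuclear chromatin condensation and apoptotic bodies, counting ≥300 cells. AC50 = concentration giving 50% apoptotic cells. Bars: SE.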

[2] = test system: HL-60; test: human HL60 cells after 48 hrs; conditions: HL-60, 48 h
[3] = test system: K562; test: Induction of apoptosis in imatinib mesylate-resistant human K562 cells after 48 hrs; format: functional, cell-based; in short: as §1
[4] = test system: HL-60; test: Induction of apoptosis in human HL60 cells after 48 hrs; format: functional, cell-based; conditions: HL-60, 48 h; in short: as §1
[5] = test system: HL-60; test: Cytotoxicity against human HL60 cells after 48 hrs by trypan blue exclusion method; format: functional, cell-based; conditions: HL-60, 48 h
In short: (§2)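 2 × 10⁵ cells in 1 ml complete medium treated with a range of concentrations, added as freshly prepared DMSO solution (final DMSO ≤0.3% v/v), for 48 h. Viable cells counted and expressed as percent of untreated control proliferation; IC50 = concentration inhibiting 50% of growth, from 48 h exposure. Bars: SE.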

[6] = test system: HL-60; test: Cytotoxicity against multidrug-resistant human HL60 cells after 48 hrs by trypan blue exclusion method; format: functional, cell-based; conditions: HL-60, 48 h; in short: as §2
[7] = test system: K562; test: Cytotoxicity against human K562 cells after 48 hrs by trypan blue exclusion method; format: functional, cell-based; conditions: K562, 48 h; in short: as §2
[8] = test system: K562; test: Cytotoxicity against imatinib mesylate-resistant human K562 cells after 48 hrs by trypan blue exclusion method; format: functional, cell-based; conditions: K562, 48 h; in short: as §2
[9] = test system: K562; test: Induction of apoptosis in human K562 cells after 48 hrs; format: functional, cell-based; conditions: K562, 48 h
[10] = test system: K562; test: Cell cycle arrest in human K562 cells assessed as accumulation at GO-G1 phase after 24 hrs by flow cytometry; format: functional, cell-based
In short: (§3)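 K562 cells cultured 24 h and 48 h without compound or at 25, 50 or […] (unit as printed). Cells washed in ice-cold PBS, resuspended at 10⁶/ml in hypotonic propidium iodide ([…])/0.03% v/v NP-40 in 0.1% sodium citrate for 30 min. DNA content read by flow cytometry as single-parameter histograms; G0–G1 and sub-G0–G1 fractions taken as percent of cells.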

[11] = test system: K562; test: Induction of apoptosis in human K562 cells assessed as accumulation at sub GO-G1 phase accumulation after 24 hrs by flow cytometry; format: functional, cell-based; in short: as §3
[12] = test system: K562; test: Cell cycle arrest in human K562 cells assessed as accumulation at GO-G1 phase at 50 uM after 24 hrs by flow cytometry; format: functional; in short: as §3
[13] = test system: K562; test: Cell cycle arrest in human K562 cells assessed as accumulation at GO-G1 phase at 50 uM after 48 hrs by flow cytometry; format: functional; in short: as §3
[14] = test system: K562; test: Induction of apoptosis in human K562 cells assessed as accumulation at sub GO-G1 phase accumulation at 50 uM after 24 hrs by flow cytometry; format: functional; in short: as §3
[15] = test system: K562; test: Induction of apoptosis in human K562 cells assessed as accumulation at sub GO-G1 phase accumulation at 50 uM after 48 hrs by flow cytometry; format: functional; in short: as §3

With COc1cccc2c1C(=O)c1c(O)c3c(c(O)c1C2=O)C[C@@](O)(C(C)=O)C[C@@H]3O[C@H]1C[C@H](N)[C@H](O)[C@H](C)O1 [DAUNORUBICIN] the AC50 [1] was 38 µM and the AC50 [2] was 100 nM.

With CS(=O)(=O)OCCCCOS(C)(=O)=O the Activity [3] was “Active”.

With COc1cc([C@@H]2c3cc4c(cc3[C@@H](O[C@@H]3O[C@@H]5CO[C@@H](C)O[C@H]5[C@H](O)[C@H]3O)[C@H]3COC(=O)[C@H]23)OCO4)cc(OC)c1O [ETOPOSIDE] the AC50 [4] was 0.4 µM and the AC50 [1] was > 400 µM.

CN1N=Nc2c(C(F)(F)F)nn(-c3ccccc3)c2N(C)C1=O was tested, and the IC50 [5] was 21 µM, the IC50 [6] was 30 µM and the IC50 [7] was 40 µM. It also gave an IC50 [8] of 38 µM, an AC50 [4] of 36 µM and an AC50 [1] of 38 µM. The AC50 [9] was 57 µM, the AC50 ([3]; K562, 48 h) was 62 µM and the Activity [10] was “Dose-dependent effect”. For the same compound, the Activity [11] was “inactive”, the Activity [12] was 60.7% and the Activity [13] was 28.7%. The Activity [14] was 5% and the Activity [15] was 52.2%.

Cc1ccc(NC(=O)c2ccc(CN3CCN(C)CC3)cc2)cc1Nc1nccc(-c2cccnc2)n1 [IMATINIB MESYLATE] was tested, and the AC50 [9] was 62 µM.
